# Results reported in ChEMBL document CHEMBL2407032, “Structural modification of pantothenamides counteracts degradation by pantetheinase and improves antiplasmodial activity” (ACS Med Chem Lett, 2013).
# Key:
# Plasmodium falciparum [1] = experiment: Antiplasmodial activity against intraerythrocytic Plasmodium falciparum 3D7 infected in human erythrocytes in heat treated RPMI-1640 culture medium assessed as parasite growth inhibition after 96 hrs by microscopic analysis; assay type: functional, organism-based; settings: 3D7, 96 h
# In short: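 3D7 ring-stage-initiated cultures in erythrocytes, grown 96 h in aged Albumax-complete RPMI. The medium was heat-treated for a prolonged time to reduce pantetheinase activity and held 1 μM pantothenic acid. IC50 from concentration-response. Mean ± SEM (or range/2) of at least two independent experiments, each in triplicate.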
# Plasmodium falciparum [2] = experiment: Antiplasmodial activity against intraerythrocytic Plasmodium falciparum 3D7 infected in human erythrocytes in fresh RPMI-1640 culture medium assessed as parasite growth inhibition after 96 hrs by microscopic analysis; assay type: functional, organism-based; settings: 3D7, 96 h
# In short: (§1)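 3D7 parasites in erythrocytes, started mostly at ring stage, grown 96 h in freshly prepared Albumax-complete RPMI (pantetheinase active) with 1 μM pantothenic acid. IC50 from concentration-response. Mean ± SEM (or range/2) of at least two independent experiments, each in triplicate.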
# pantetheinase = experiment: Drug metabolism of the compound assessed as compound hydrolysis at 200 uM after 10 mins by fluorescence assay in presence of recombinant human pantetheinase; assay type: physicochemical; settings: read-out: Drug metabolism
# Jurkat = experiment: Cytotoxicity against human Jurkat cells after 96 hrs by SYBR green assay in presence of pantothenic acid; assay type: cell-based
# In short: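 Human leukemic T-cell line grown 96 h in medium with 1 μM pantothenic acid. IC50 from concentration-response profiles. Means ± SEM of three independent experiments performed in triplicate.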
# [3] = Selectivity index, ratio of IC50 for human Jurkat cells to IC50 for intraerythrocytic Plasmodium falciparum 3D7 infected in human erythrocytes in fresh RPMI-1640 culture medium; assay type: toxicity, cell-based; settings: read-out: Ratio IC50
# Plasmodium falciparum [4] = experiment: Antiplasmodial activity against intraerythrocytic Plasmodium falciparum 3D7 infected in human erythrocytes in fresh RPMI-1640 culture medium assessed as parasite growth inhibition after 96 hrs by microscopic analysis in presence of pantetheinase; assay type: functional, organism-based; settings: 3D7, 96 h; in short: as §1
Structure (SMILES),"metabolised at 10 min, 200 µM (pantetheinase) [%]",IC50 (Plasmodium falciparum [1]) [µM],IC50 (Plasmodium falciparum [2]) [µM],IC50 (Jurkat) [µM],selectivity ratio [3],IC50 (Plasmodium falciparum [4]) [µM]
COc1cccc(CNC(=O)CCNC(=O)[C@H](O)C(C)(C)CO)c1,,> 200,> 200,,,
CC(C)CCNC(=O)CCCNC(=O)[C@H](O)C(C)(C)CO,5,,8.9,,,
CC(C)(CO)[C@@H](O)C(=O)NCCCC(=O)NCC1CC1,5,,12,,,
CC(C)(CO)[C@@H](O)C(=O)NCCCC(=O)NCC1CCCCC1,5,3.3,2.1,113,54,> 200
CCSCCNC(=O)CCCNC(=O)[C@H](O)C(C)(C)CO,5,1.9,2,> 200,> 100,169
CSCCCNC(=O)CCCNC(=O)[C@H](O)C(C)(C)CO,5,,7.7,,,
CN(C)c1cccc2c(S(=O)(=O)NCCCCCNC(=O)CCCNC(=O)[C@H](O)C(C)(C)CO)cccc12,5,,,,,
CN(C)c1cccc2c(S(=O)(=O)NCCCCCNC(=O)CNC(=O)[C@H](O)C(C)(C)CO)cccc12,5,,155,,,157
CCCCNC(=O)CCNC(=O)[C@H](O)C(C)(C)CO,,,> 200,,,
CCCCCCNC(=O)CCNC(=O)[C@H](O)C(C)(C)CO,,0.55,134,,,
CCCCCCCNC(=O)CCNC(=O)[C@H](O)C(C)(C)CO,,,> 200,,,
CC(C)CNC(=O)CCNC(=O)[C@H](O)C(C)(C)CO,,1.1,200,,,
CC(C)CCNC(=O)CCNC(=O)[C@H](O)C(C)(C)CO,,,> 200,,,
CC(C)(CO)[C@@H](O)C(=O)NCCC(=O)NCC1CC1,,,149,,,
CC(C)(CO)[C@@H](O)C(=O)NCCC(=O)NCC1CCCCC1,,> 200,> 200,,,
CCSCCNC(=O)CCNC(=O)[C@H](O)C(C)(C)CO,,0.28,87,,,
CSCCCNC(=O)CCNC(=O)[C@H](O)C(C)(C)CO,,0.23,143,,,
CC(C)(CO)[C@@H](O)C(=O)NCCC(=O)NCCc1ccccc1,,0.02,53,,,

Structure (SMILES),"metabolised at 10 min, 200 µM (pantetheinase) [%]",IC50 (Plasmodium falciparum [1]) [µM],IC50 (Plasmodium falciparum [2]) [µM],IC50 (Jurkat) [µM],selectivity ratio [3],IC50 (Plasmodium falciparum [4]) [µM]
CC(C)(CO)[C@@H](O)C(=O)NCCC(=O)NCc1ccccc1,,> 200,> 200,,,
COc1ccc(CNC(=O)CCNC(=O)[C@H](O)C(C)(C)CO)cc1,,> 200,> 200,,,
CC(C)(CO)[C@@H](O)C(=O)NCCC(=O)NCc1ccc2c(c1)OCO2,,,144,,,
CC(C)(CO)[C@@H](O)C(=O)NCCC(=O)NCc1ccc(OC(F)(F)F)cc1,,136,> 200,,,
CC(C)(CO)[C@@H](O)C(=O)NCCC(=O)NCc1ccc(C(F)(F)F)cc1,,117,107,,,
CC(C)(CO)[C@@H](O)C(=O)NCCC(=O)NCc1cccc(C(F)(F)F)c1,,156,> 200,,,
CN(C)c1cccc2c(S(=O)(=O)NCCCCCNC(=O)CCNC(=O)[C@H](O)C(C)(C)CO)cccc12,,,> 200,,,
CCCNC(=O)CCCNC(=O)[C@H](O)C(C)(C)CO,5,,13,,,
CCCCNC(=O)CCCNC(=O)[C@H](O)C(C)(C)CO,25,,11,,,
CCCCCNC(=O)CCCNC(=O)[C@H](O)C(C)(C)CO,5,2.2,3.9,192,49,195
CCCCCCNC(=O)CCCNC(=O)[C@H](O)C(C)(C)CO,5,14,8,,,199
CCCCCCCNC(=O)CCCNC(=O)[C@H](O)C(C)(C)CO,5,,11,,,
CC(C)CNC(=O)CCCNC(=O)[C@H](O)C(C)(C)CO,5,,11,,,
CCCCCCCNC(=O)CNC(=O)[C@H](O)C(C)(C)CO,5,,46,,,
CC(C)(CO)[C@@H](O)C(=O)NCC(=O)NCC1CCCCC1,5,140,164,,,
CCCCCNC(=O)CCNC(=O)[C@H](O)C(C)(C)CO,,7.5,182,,,
CCCNC(=O)CCNC(=O)[C@H](O)C(C)(C)CO,,,199,,,

# The next lines start with results.
"metabolised at 10 min, 200 µM (pantetheinase) [%]",Structure (SMILES),IC50 (Plasmodium falciparum [1]) [µM],IC50 (Plasmodium falciparum [2]) [µM],IC50 (Jurkat) [µM],selectivity ratio [3],IC50 (Plasmodium falciparum [4]) [µM]
5,CC(C)(CO)[C@@H](O)C(=O)NCCCC(=O)NCCc1ccccc1,,2.1,99,47,139
5,CC(C)(CO)[C@@H](O)C(=O)NCCCC(=O)NCc1ccccc1,4.7,6.1,,,> 200
5,COc1ccc(CNC(=O)CCCNC(=O)[C@H](O)C(C)(C)CO)cc1,10,9.5,,,> 200
5,COc1cccc(CNC(=O)CCCNC(=O)[C@H](O)C(C)(C)CO)c1,22,21,,,> 200
5,CC(C)(CO)[C@@H](O)C(=O)NCCCC(=O)NCc1ccc2c(c1)OCO2,,2.4,23,9,88
5,CC(C)(CO)[C@@H](O)C(=O)NCCCC(=O)NCc1ccc(OC(F)(F)F)cc1,4.9,6.3,,,> 200
5,CC(C)(CO)[C@@H](O)C(=O)NCCCC(=O)NCc1ccc(C(F)(F)F)cc1,,,,,
5,CC(C)(CO)[C@@H](O)C(=O)NCCCC(=O)NCc1cccc(C(F)(F)F)c1,,,,,
5,COc1cccc(CNC(=O)CNC(=O)[C@H](O)C(C)(C)CO)c1,> 200,> 200,,,
5,CC(C)(CO)[C@@H](O)C(=O)NCC(=O)NCc1ccc2c(c1)OCO2,,53,,,> 200
5,CC(C)(CO)[C@@H](O)C(=O)NCC(=O)NCc1ccc(OC(F)(F)F)cc1,64,71,,,> 200
5,CC(C)(CO)[C@@H](O)C(=O)NCC(=O)NCc1ccc(C(F)(F)F)cc1,45,48,,,57
5,CC(C)(CO)[C@@H](O)C(=O)NCC(=O)NCc1cccc(C(F)(F)F)c1,116,89,,,177
5,CCCNC(=O)CNC(=O)[C@H](O)C(C)(C)CO,,13,,,
25,CCCCNC(=O)CNC(=O)[C@H](O)C(C)(C)CO,,5.3,,,
5,CCCCCNC(=O)CNC(=O)[C@H](O)C(C)(C)CO,14,7,,,142
5,CCCCCCNC(=O)CNC(=O)[C@H](O)C(C)(C)CO,7.9,4.7,126,27,104
5,CC(C)CNC(=O)CNC(=O)[C@H](O)C(C)(C)CO,,18,,,
5,CC(C)CCNC(=O)CNC(=O)[C@H](O)C(C)(C)CO,,12,,,
5,CC(C)(CO)[C@@H](O)C(=O)NCC(=O)NCC1CC1,,6.4,,,183
5,CCSCCNC(=O)CNC(=O)[C@H](O)C(C)(C)CO,11,10,,,200
5,CSCCCNC(=O)CNC(=O)[C@H](O)C(C)(C)CO,,38,,,
5,CC(C)(CO)[C@@H](O)C(=O)NCC(=O)NCCc1ccccc1,,3.4,53,16,135
5,CC(C)(CO)[C@@H](O)C(=O)NCC(=O)NCc1ccccc1,127,122,,,> 200
5,COc1ccc(CNC(=O)CNC(=O)[C@H](O)C(C)(C)CO)cc1,71,26,,,189
